# Screening data (PubChem)
# NTR1 ag: agonists of human neurotensin receptor NTR1; P30989; NTR1-U2OS beta-arrestin-GFP spot imaging, agonist mode; activation, % at 20 µM; hit rate 0.17% among 330,000;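 active = activation at or above 40% of the spot to cytoplasm intensity ratio, with at least 20 cells analyzed; inconclusive = wells under 20 cells, flagged as cytotoxic or low count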;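 note: 0% = DMSO without peptide and 100% = 100 nM NTR1 peptide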
# MC4R antag cAMP: antagonists of human melanocortin 4 receptor (MC4R); inhibition, % at 6.5 µM; hit rate 0.48% among 360,000; AID 540295; P32245; MC4R-expressing cells, MTII-stimulated cAMP, LANCE TR-FRET;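 active = inhibition above its plate's cutoff, the mean of tested wells on that plate plus 3 SD, cut at about 29% in these data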;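 note: 0% = Melanotan II alone and 100% = Melanotan II plus saturating MCL0020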
# Target sequence (P32245 whole entry, looked up): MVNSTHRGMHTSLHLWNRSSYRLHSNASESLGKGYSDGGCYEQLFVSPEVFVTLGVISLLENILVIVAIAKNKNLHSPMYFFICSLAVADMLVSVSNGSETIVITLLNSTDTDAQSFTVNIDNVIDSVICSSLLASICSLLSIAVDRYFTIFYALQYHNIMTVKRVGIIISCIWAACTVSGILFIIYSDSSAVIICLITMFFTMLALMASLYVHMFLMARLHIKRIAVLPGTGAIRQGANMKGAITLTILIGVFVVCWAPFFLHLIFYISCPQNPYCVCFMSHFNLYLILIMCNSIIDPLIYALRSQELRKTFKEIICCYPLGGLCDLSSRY
#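 Material – human MC4R-expressing U2OS cells · Repeats – no replicates · Detection – TR-FRET with Eu-cAMP and labeled anti-cAMP, 671 nm · Times – compound 30 min, challenge 1 h, detection 1 h · Compound – single nominal compound dose of 6.5 µM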
# MC4R barr agon: activates human MC4R beta-arrestin recruitment | AID 540308 | activation, % at 8.9 µM | hit rate 0.98% among 360,000 | U2OS MC4R beta-arrestin complementation, luminescence; percent of melanotan II response, DMSO zero | P32245;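 active = activation above a per-plate cutoff, the mean activation of sample wells on that plate plus 3 SD, cut at about 8% in these data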
# AI-2 QS modul: modulates the Vibrio harveyi AI-2 quorum sensing system; Vibrio harveyi JMH597 AI-2 luminescence/OD600 ratio, 9 h; active compounds read low; strain lacks LuxN and CqsS sensors; 0 = neutral-control median; activity change, % at 7.5 µM; hit rate 0.4% among 300,000; in the data active = activity change below about -75%, passing the limit was not always enough; inconclusive = no clear call, values can overlap the other calls;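 note: luminescence divided by OD600 gain over 9 h not by final OD600 alone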
# U2OS cAMP counter: U2OS forskolin cAMP inhibition counter-screen. parental U2OS, LANCE TR-FRET. shares compounds with MC4R antag cAMP. hit rate 26% among 1,600. inhibition, % at 6.5 µM. AID 602193;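 active = mean inhibition over triplicates above the low-control well mean plus 3 SD, set per campaign, cut at about 13% in these data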;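 note: signal is single emission at 671 nm which falls as cellular cAMP rises; 0% = forskolin-stimulated wells and 100% = buffer without forskolin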
# MC4R antag conf: human MC4R cAMP antagonism confirmation; shares compounds with MC4R antag cAMP; MC4R-expressing cells, MTII-stimulated cAMP, TR-FRET; inhibition, % at 6.5 µM; hit rate 27% among 1,600; AID 602195; in the data active = inhibition above about 29%;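 note: 0% = agonist stimulated wells alone and 100% = agonist stimulated wells plus saturating reference antagonist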
# * hit, by the source's call; ? = inconclusive; nt = not tested or not shown; + = active, no number. A selection: hits, their analogues and other compounds. The true share with any hit is near 1.8%.
SMILES,NTR1 ag,MC4R antag cAMP,MC4R barr agon,AI-2 QS modul,U2OS cAMP counter,MC4R antag conf
COc1cc(NC(=O)Cn2cnc3c(SC)nc(N)nc32)cc(OC)c1OC,1.6,15.2,-0.7,nt,nt,nt
CC1CCCCC12NC(=O)N(CC(=O)NCCc1ccc(F)cc1)C2=O (stereo not given),-3.5,-6.8,-0.6,nt,nt,nt
CC1Cc2ccccc2N1S(=O)(=O)c1cnc(Cl)c(Br)c1 (stereo not given),9.5,29.8*,-2.4,5.4,22.5*,38.5*
COc1ccc(C(O)c2nc(-c3cncnc3)cs2)cc1 (stereo not given),nt,8.4,1.6,nt,nt,nt
COc1cc(/C=N/NC(=O)c2cccnc2)ccc1OS(=O)(=O)c1ccc(F)cc1,0.1,2.4,-0.4,7.3,nt,nt
Cc1ccc(S(=O)(=O)N2CCCCC2)cc1NC(=O)COC(=O)CNC(=O)c1cc(Cl)cc([N+](=O)[O-])c1,4.6,31.2*,-1.9,13.3,5.0,3.1
CS(=O)(=O)c1ccc(C(=O)OCC(=O)NCc2cccs2)cc1[N+](=O)[O-],38.6,47.1*,-2.1,nt,22.4*,18.3
O=C(COC(=O)c1ccncc1)NCCCc1ccccc1,-0.3,29.6*,1.8,43.4,2.1,7.3
CCN(CC(=O)Nc1ccccc1OC)C(=O)COc1ccc(C#N)cc1,nt,11.8,1.3,nt,nt,nt
CC(=O)Nc1ccc(OCC(O)Cn2c(CO)nc3ccccc32)cc1 (stereo not given),1.1,31.5*,-0.3,2.2,-0.4,8.3
CN(Cc1nc2ccccc2c(=O)[nH]1)C(=O)c1cccc(NC(=O)c2cccs2)c1,2.4,6.3,-3.9,nt,nt,nt
O=C(Nc1ccccc1)OC1CCC2CC1CCC2OC(=O)Nc1ccccc1 (stereo not given),6.5,32.2*,1.1,28.0,2.2,32.5*
Cc1ccc2nc(NC(=O)CN3CCN(c4ccccn4)CC3)sc2c1,-2.4,8.2,-0.8,26.0,nt,nt
O=C(O)CCn1c(-c2ccccn2)nc2ccccc21,2.5,29.4*,1.0,26.7,-1.0,1.2
O=C(/C=C/c1ccc(S(=O)(=O)NCc2ccco2)cc1)N1CCN(c2ccccc2)CC1,0.6,30.6*,0.7,17.3,1.4,-4.0
CC(=O)Nc1ccc(NC(=O)c2nc(S(=O)(=O)Cc3cccc(C)c3)ncc2Cl)cc1,1.2,42.9*,-5.9,8.3,14.2*,27.8
COc1cc(/C=N/N=C(/N)c2nonc2N)cc(Br)c1OCc1cccc(C)c1,8.4,9.0,5.1,29.2,nt,nt
Cc1cccc2c1NC(=O)/C2=C\C(=O)c1cccs1,28.2,30.3*,-1.4,13.1,3.3,4.3
O=c1c2ccccc2[nH]c2ccccc12,1.1,9.3,-0.8,3.3,nt,nt
Cc1ccc(Sc2ccc(NC(=O)c3ccc(S(C)(=O)=O)cc3Cl)cc2)cc1,5.2,108.5*,6.6,32.6,124.9*,+
O=C(NCc1cccnc1)/C(=C\c1ccc(-c2cccc(Cl)c2)o1)S(=O)(=O)c1ccccc1,nt,22.5,0.4,-45.7,nt,nt
Cc1ccc(-n2nc3c(=S)[nH]nc(C)c3c2C)cc1,1.6,146.5*,-2.3,8.2,89.5*,147.3*
O=C(NC1=NCCS1)c1ccc(Cl)c(S(=O)(=O)N2CCCC2)c1,0.5,32.0*,0.9,-4.7,5.3,1.2
O=C(CCCN1C(=O)/C(=C/c2ccc(F)cc2)SC1=S)NC1CCS(=O)(=O)C1 (stereo not given),0.9,4.9,-1.6,38.2,nt,nt
Cc1ccccc1OCc1nc(-c2cccnc2)no1,-1.9,-6.2,-0.6,-47.8,nt,nt
SMILES,NTR1 ag,MC4R antag cAMP,MC4R barr agon,AI-2 QS modul,U2OS cAMP counter,MC4R antag conf
COc1ccc2c(C#CCCO)c(-c3ccc(S(C)(=O)=O)cc3)sc2c1,8.7,36.5*,7.6,nt,-5.2,5.4
Cc1cc(C)c2sc(N(CCN(C)C)C(=O)c3c(F)cccc3F)nc2c1,1.3,7.7,-0.2,3.0,nt,nt
O=C(CS(=O)c1ccc(C(F)(F)F)cc1[N+](=O)[O-])Oc1ccccc1 (stereo not given),14.6,49.2*,3.3,41.3,13.0,33.9*
CCc1ccc(NC(=O)c2nc(S(=O)(=O)Cc3ccccc3)ncc2Cl)cc1,-1.9,36.4*,-6.5,27.8,12.1,16.5
Cc1c(Cl)cccc1N1C(=O)C(N2C(=O)c3cccc([N+](=O)[O-])c3C2=O)C1c1cccs1 (stereo not given),9.8,34.8*,-4.4,32.4,-6.5,-3.7
Cc1ccc(CN2CCC(=O)N2)cc1,-1.8,10.1,-2.6,5.5,nt,nt
COc1ccc(S(=O)(=O)N(C)C)cc1NC(=O)COC(=O)c1nn(C)c(=O)c2ccccc12,-0.9,33.7*,0.6,18.4,6.3,13.5
CC(=O)c1cccc(CN2CCN(C3CCCC3)C(CCO)C2)c1 (stereo not given),0.0,28.7*,-0.3,13.4,0.2,4.0
O=C(COc1ccc(-n2cnnn2)cc1)Nc1ccc(F)c(Cl)c1,0.2,0.1,-2.0,nt,nt,nt
CC/C(C)=N\NC(=O)CNC(=O)c1ccc(Cl)cc1Cl,-0.3,30.8*,0.3,18.1,2.1,1.7
Cc1ccc(S(=O)(=O)NCC(=O)OC(C)C(=O)Nc2ncc(Cl)cc2Cl)cc1 (stereo not given),2.8,30.5*,-1.7,6.8,13.5*,26.8
Nc1[nH]nc2ncc3cc4ccccc4nc3c12,1.7,28.5*,0.0,9.7,-8.3,-10.1
C=CCn1c(SCC(=O)Nc2ccccc2OC)nnc1-c1ccco1,-0.6,nt,nt,52.4,nt,nt
C[C@H](CO)N1C[C@H](C)[C@@H](CN(C)Cc2ccccn2)Oc2ncc(Br)cc2C1=O,nt,9.3,1.2,nt,nt,nt
CC1CCC(N(C)C(=O)CN2C(=O)NC(c3ccccc3)(c3ccccc3)C2=O)CC1 (stereo not given),nt,2.2,0.7,nt,nt,nt
Cc1ccc(/C=C/C(=O)OCC(=O)c2ccc3c(c2)NC(=O)CO3)o1,2.3,7.7,-1.6,nt,nt,nt
CC(=O)c1cc(Cl)ccc1OC(=O)c1ccco1,0.5,1.6,-1.4,10.2,nt,nt
COCCNC(=O)c1ccccc1NC(=O)Nc1ccccc1,0.2,30.8*,-0.3,15.0,3.0,10.7
CCCNC(=O)C(Cc1cccc(C#N)c1)NC(=O)c1ccc(C#N)cc1 (stereo not given),-0.7,11.2,-2.7,nt,nt,nt
CC(C)[C@H](CN1CCC[C@H]1CN1C(N)=NC[C@@H]1Cc1ccccc1)N1C[C@@H](Cc2ccccc2)N(CCc2ccc(Cl)c(Cl)c2)C1=N,-0.7,31.1*,1.4,nt,-5.7,43.1*
CCOC(=O)C1CCN(C(=O)COC(=O)c2oc3ccccc3c2C)CC1,0.2,5.5,-0.1,4.5,nt,nt
COc1cc2c(C)nc3c(c(C)nn3-c3ccccc3)c2cc1OC,5.6,14.3,-1.2,15.4,nt,nt
